# Legend:
# [1] = system: A498; test: Growth inhibition of human A498 cells; assay type: functional
# [2] = system: HOP-62; test: Growth inhibition of human HOP62 cells; assay type: functional
# [3] = system: HCC 2998; test: Growth inhibition of human HCC2998 cells; assay type: functional
# [4] = system: OVCAR-5; test: Growth inhibition of human OVCAR5 cells; assay type: functional
# [5] = system: TK-10; test: Growth inhibition of human TK10 cells; assay type: functional
# [6] = system: SN12C; test: Growth inhibition of human SN12C cells; assay type: functional
# [7] = system: PC-3; test: Growth inhibition of human PC3 cells; assay type: functional
# [8] = system: Pseudomonas aeruginosa; test: Antimicrobial activity against Pseudomonas aeruginosa assessed per disk; assay type: functional
# [9] = system: CAKI-1; test: Growth inhibition of human Caki1 cells; assay type: functional
# [10] = system: MDA-MB-435; test: Growth inhibition of human MDA-MB-435 cells; assay type: functional
# [11] = system: NCI-H522; test: Growth inhibition of human NCI-H522 cells; assay type: functional
# [12] = system: NCI-H226; test: Growth inhibition of human NCI-H226 cells; assay type: functional
# [13] = system: Escherichia coli; test: Antimicrobial activity against Escherichia coli assessed per disk; assay type: functional
# [14] = system: A549; test: Growth inhibition of human A549 cells; assay type: functional
# [15] = system: KM12; test: Growth inhibition of human KM12 cells; assay type: functional
# [16] = system: SF-539; test: Growth inhibition of human SF539 cells; assay type: functional
# [17] = system: HT-29; test: Growth inhibition of human HT-29 cells; assay type: functional
# [18] = system: DU-145; test: Growth inhibition of human DU145 cells; assay type: functional
# [19] = system: HOP-92; test: Growth inhibition of human HOP92 cells; assay type: functional
# [20] = system: MOLT-4; test: Growth inhibition of human MOLT4 cells; assay type: functional
# [21] = system: MCF7; test: Growth inhibition of human MCF7 cells; assay type: functional
# [22] = system: SF-268; test: Growth inhibition of human SF268 cells; assay type: functional
# [23] = system: NCI-H460; test: Growth inhibition of human NCI-H460 cells; assay type: functional
# [24] = system: COLO 205; test: Growth inhibition of human COLO205 cells; assay type: functional
# [25] = system: SF-295; test: Growth inhibition of human SF295 cells; assay type: functional
# [26] = system: BT-549; test: Growth inhibition of human BT549 cells; assay type: functional
# [27] = system: OVCAR-3; test: Growth inhibition of human OVCAR-3 cells; assay type: functional
# [28] = system: SR; test: Growth inhibition of human SR cells; assay type: functional
# [29] = system: Amorphotheca resinae; test: Antimicrobial activity against Cladosporium resinae assessed per disk; assay type: functional
# [30] = system: ACHN; test: Growth inhibition of human ACHN cells; assay type: functional
# [31] = system: SK-MEL-28; test: Growth inhibition of human SK-MEL-28 cells; assay type: functional
# [32] = system: LOX IMVI; test: Growth inhibition of human LOXIMVI cells; assay type: functional
# [33] = system: NCI/ADR-RES; test: Growth inhibition of human NCI/ADR-RES cells; assay type: functional
# [34] = system: T47D; test: Growth inhibition of human T47D cells; assay type: functional
# [35] = system: OVCAR-8; test: Growth inhibition of human OVCAR8 cells; assay type: functional
# [36] = Growth inhibition of human […] cells; assay type: functional
# [37] = Cytotoxicity against african green monkey BSC1 cells at 40 ug/disk; assay type: cell-based; conditions: chlorocebus aethiops, bsc-1
# Procedure, shortened: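 BSC-1 cells (ATCC CCL 26), a line derived from African green monkey kidney, are the host cells of the combined antiviral/cytotoxicity assay. Cytotoxicity is scored on these cells within that assay.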
# [38] = system: IGROV-1; test: Growth inhibition of human IGROV1 cells; assay type: functional
# [39] = system: NCI-H322M; test: Growth inhibition of human NCI-H322M cells; assay type: functional
# [40] = system: CCRF-CEM; test: Growth inhibition of human CCRF-CEM cells; assay type: functional
# [41] = system: HCT-15; test: Growth inhibition of human HCT15 cells; assay type: functional
# [42] = system: RXF 393; test: Growth inhibition of human RXF393 cells; assay type: functional
# [43] = system: SK-OV-3; test: Growth inhibition of human SKOV3 cells; assay type: functional
# [44] = system: EKVX; test: Growth inhibition of human EKVX cells; assay type: functional
# [45] = read-out: LC50 (the source's name)
compound,measurement,setting,value
COc1cn2c(cc1=O)C(=O)c1ccnc(CC(C)C)c1-2 [PTEROCELLIN A],GI50,[1],900 nM
same,TGI,[1],2200 nM
same,CC50,[1]; [45],5.1 µM
same,GI50,[2],1700 nM
same,TGI,[2],3.1 µM
same,CC50,[2]; [45],5.6 µM
same,GI50,[3],1600 nM
same,LC50 (concentration killing 50% of cells),[3],6 µM
same,TGI,[3],3.1 µM
same,GI50,[4],2000 nM
same,TGI,[4],3.4 µM
same,CC50,[4]; [45],5.6 µM
same,GI50,[5],3.1 µM
same,TGI,[5],6.8 µM
same,CC50,[5]; [45],23.1 µM
same,GI50,[6],1700 nM
same,LC50,[6],6.5 µM
same,TGI,[6],3.3 µM
same,GI50,[7],2900 nM
same,LC50 (concentration killing 50% of cells),[7],45.1 µM
same,TGI,[7],8.4 µM
same,MIC,[8],>60 µg
same,GI50,[9],2100 nM
same,TGI,[9],4.6 µM
same,CC50,[9]; [45],11.1 µM
same,GI50,[10],200 nM
same,TGI,[10],300 nM
same,CC50,[10]; [45],600 nM
same,GI50,[11],1700 nM
same,TGI,[11],3.3 µM
same,CC50,[11]; [45],6.5 µM
same,GI50,[12],1700 nM
same,TGI,[12],3.5 µM
same,CC50,[12]; [45],7.4 µM
same,MIC,[13],>60 µg
same,GI50,[14],1300 nM
same,LC50 (50% cell kill concentration),[14],> 100 µM
same,TGI,[14],5.1 µM
same,GI50,[15],1600 nM
same,TGI,[15],3.4 µM
same,CC50,[15]; [45],7.3 µM
same,GI50,[16],1800 nM
same,TGI,[16],3.6 µM
same,CC50,[16]; [45],7.1 µM
same,GI50,[17],1300 nM
same,LC50,[17],> 100 µM
same,TGI,[17],7.2 µM
same,GI50,[18],700 nM
same,TGI,[18],2000 nM
same,CC50,[18]; [45],4.7 µM
same,GI50,[19],2200 nM
same,TGI,[19],4.9 µM
same,CC50,[19]; [45],14.1 µM
same,GI50,[20],3.5 µM
same,LC50 (concentration killing 50% of cells),[20],> 100 µM
same,TGI,[20],> 100 µM
same,GI50,[21],1500 nM
same,TGI,[21],4.9 µM
same,CC50,[21]; [45],> 100 µM
same,GI50,[22],2100 nM
same,LC50 (concentration killing 50% of cells),[22],26.7 µM
same,TGI,[22],6.7 µM
same,GI50,[23],800 nM
same,LC50 (concentration causing 50% cell kill),[23],7.1 µM
same,TGI,[23],2600 nM
same,GI50,[24],1600 nM
same,TGI,[24],3.7 µM
same,CC50,[24]; [45],8.4 µM
same,GI50,[25],1300 nM
same,LC50 (concentration killing 50% of starting cells),[25],5.2 µM
same,TGI,[25],2600 nM
same,GI50,[26],1700 nM
same,TGI,[26],4 µM
same,CC50,[26]; [45],9.3 µM
same,GI50,[27],1500 nM
same,TGI,[27],4.6 µM
same,CC50,[27]; [45],19.3 µM
same,GI50,[28],2000 nM
same,TGI,[28],> 100 µM
same,CC50,[28]; [45],> 100 µM
same,MIC,[29],>60 µg
same,GI50,[30],2300 nM
same,TGI,[30],9.1 µM
same,CC50,[30]; [45],> 100 µM
same,GI50,[31],1900 nM
same,TGI,[31],4.2 µM
same,CC50,[31]; [45],9.3 µM
same,GI50,[32],1300 nM
same,LC50,[32],> 100 µM
same,TGI,[32],7.4 µM
same,GI50,[33],2100 nM
same,TGI,[33],4.9 µM
same,CC50,[33]; [45],> 100 µM
same,GI50,[34],1800 nM
same,TGI,[34],6.5 µM
same,CC50,[34]; [45],> 100 µM
same,GI50,[35],2200 nM
same,TGI,[35],17.6 µM
same,CC50,[35]; [45],> 100 µM
same,GI50,[36],1700 nM
same,TGI,[36],4.2 µM
same,CC50,[36]; [45],> 100 µM
same,Activity,[37],Toxic
same,GI50,[38],2100 nM
same,TGI,[38],5.4 µM
same,CC50,[38]; [45],18.4 µM
same,GI50,[39],1600 nM
same,LC50 (concentration killing 50% of cells),[39],5.6 µM
same,TGI,[39],3000 nM
same,GI50,[40],50 nM
same,TGI,[40],800 nM
same,CC50,[40]; [45],> 100 µM
same,GI50,[41],1600 nM
same,TGI,[41],4.2 µM
same,CC50,[41]; [45],17.3 µM
same,GI50,[42],3.2 µM
same,LC50,[42],46.6 µM
same,TGI,[42],12.3 µM
same,GI50,[43],6.1 µM
same,TGI,[43],21.9 µM
same,CC50,[43]; [45],59.2 µM
same,GI50,[44],2100 nM
same,TGI,[44],5.8 µM
same,CC50,[44]; [45],23.6 µM

# — ChEMBL document CHEMBL1146569, “The pterocellins, novel bioactive alkaloids from the marine bryozoan Pterocella vesiculosa” (J Nat Prod, 2003)
